Experimental data of several laboratories.
Each line is one published result; the experiments were not run side by side.
Target: Interferon-induced, double-stranded RNA-activated protein kinase (EIF2AK2, Homo sapiens, UniProt P19525)

CC(C)(C)c1nc2c(s1)c1nc(N)ncc1c1ccc(NS(=O)(=O)c3c(F)cccc3F)c(F)c12 has a remaining activity of 93% (enzyme activity; inhibitor; radiometric; 1 µM).
Cc1ccc(NC(=O)c2ccc(C)c(C(F)(F)F)c2)cc1C#Cc1nn(C2CCC(O)CC2)c2ncnc(N)c12 (centres unmarked) gave a remaining signal of 75% (cell-free assay; 10 µM).
The remaining binding of C[C@H]1CCN(c2nccc(-c3cnn4ncccc34)n2)C1 is reported as 100% (binding; 1 µM).
CC/C(=N\NC(=O)NCc1cccc(O)c1)c1ccc(O)c(C)c1O gave an inhibition of 8.7% (enzyme activity; inhibitor; 0.1 µM).
With Cc1cnc(NC2CCOCC2)nc1-n1cnc(C(=O)NC(CN)c2cc(F)cc(Cl)c2)c1 (centres unmarked) the remaining activity was 39% (enzyme activity; inhibitor; radiometric; 1 µM).
CNc1cc(Oc2cc(C(=O)Nc3cc(N4CCN(C)CC4)cc(C(F)(F)F)c3)ccc2C)ncn1 gave an inhibition of -13% (target engagement in cells; inhibitor; chemoproteomics; Huh-7; 1 µM).
The remaining binding of Cc1nc(N2CC[C@@H](O)C2)ncc1-c1cc(C(F)(F)F)cc2[nH]ncc12 is reported as 100% (binding; competition with immobilised ligand; 1 µM).
c1ccc(CNc2nc(N3CCOc4ccccc43)nc3c2CCCC3)cc1 has an inhibition of -5.4% (target engagement in cells; inhibitor; chemoproteomics; 20 mM).
The remaining activity of CC(C)(C)c1nc(-c2cccc(NS(=O)(=O)c3c(F)cccc3F)c2F)c(-c2ccnc(N)n2)s1 is reported as 95% (enzyme activity; inhibitor; radiometric; 1 µM).
CC(C)CC(=O)N1CCc2nc(-c3ccc(Br)cc3)nc(N(C)Cc3ccccc3)c2C1 gave a remaining binding of 100% (cell-free assay; competition with immobilised ligand; 0.1 µM).
For Cc1ccc(C(=O)NCc2ccsc2)cc1C#Cc1cn(C(C)C)c2ncnc(N)c12, the activity vs control was 97% (enzyme activity; inhibitor; 1 µM).
With Cc1cc(NC(=O)c2cccc3cc(-c4cccc5[nH]nc(N)c45)ccc23)ccc1F the activity vs control was 106% (enzyme activity; inhibitor; 0.1 µM).
With CCCCNc1ncc2c(-c3ccc(F)cc3)nn(C[C@H]3CC[C@H](N)CC3)c2n1 the inhibition was 8.5% (target engagement in cells; inhibitor; chemoproteomics; 20 mM).
With CN1CC(Oc2cnc(C#N)cc2-c2ccn3nc(NC(=O)C4CC4)cc3c2)C1 the inhibition was 14% (enzyme activity; inhibitor; 1 µM).
For Cc1ccc(C(=O)Nc2ccc(CN3CCN(C)CC3)c(C(F)(F)F)c2)cc1C#Cc1cnc2cccnn12, the remaining activity was 100% (enzyme activity; inhibitor; 23.5 nM).
N#Cc1ccc(Nc2ccc3[nH]c(=O)[nH]c3c2)c(Cl)c1 has a remaining binding of 57% (cell-free assay; competition with immobilised ligand; 1 µM).
The remaining signal of Nc1ncnc2occ(-c3ccc(NC(=O)Nc4cc(C(F)(F)F)ccc4F)cc3)c12 is reported as 54% (cell-free assay; inhibitor; 20 µM).
